Measurements of several laboratories.
Protocols differ between the studies behind these lines.
Target: Serine/threonine-protein kinase pim-2 (PIM2, Homo sapiens, UniProt Q9P1W9)

Nc1ncc(-c2nc(N3CCOCC3)nc(N3CCOCC3)n2)c(C(F)F)n1
remaining binding (binding, competition with immobilised ligand; 10 µM): 92%

Cn1cc(-c2cc(F)cc(N3CCn4c(cc5c4CCCC5)C3=O)c2CO)cc(Nc2ccc(N3CCN(C4COC4)CC3)cn2)c1=O
inhibition (enzyme activity, inhibitor; 0.1 µM): -1%

C#Cc1n[nH]c2c(-c3cn(C(C)c4ccccn4)c(=O)[nH]c3=O)cc(F)cc12 (stereo not drawn)
inhibition (enzyme activity, inhibitor; 1 µM): -1.5%

O=c1[nH]c2ccccc2n1C1CCN(Cc2ccc(-c3[nH]c4cc5ncnc5cc4nc3-c3ccccc3)cc2)CC1
remaining signal (cell-free assay; 0.5 µM): 111%

Cn1cc(-c2cccc(N3CCc4c(sc5c4CC(C)(C)C5)C3=O)c2CO)cc(Nc2ccncn2)c1=O
inhibition (enzyme activity, inhibitor; 1 µM): 1%

COc1ncccc1-c1cnn2ccc(N3CCN(C(=O)OC(C)C)CC3)nc12
remaining binding (binding, competition with immobilised ligand; 1 µM): 100%

CC(C)(C)c1cc(C=C(C#N)C#N)cc(Br)c1O
remaining activity (enzyme activity, inhibitor; 0.5 µM): 115%

Cc1nn(C)cc1-c1nc2c(N3CCN(Cc4ccc(Cl)cc4)CC3)c(Cl)cnc2[nH]1
remaining binding (binding, competition with immobilised ligand; 1 µM): 100%

N#CC1(c2ccccn2)CCN(Cc2cc(C(=O)O)c(=O)n3ccccc23)CC1
remaining binding (cell-free assay, competition with immobilised ligand; 1 µM): 100%

COc1cc(Nc2ncc(F)c(Nc3ccc4c(n3)NC(=O)C(C)(C)O4)n2)cc(OC)c1OC
inhibition (binding, competition with immobilised ligand; 10 µM): 0%

C#Cc1n[nH]c2c(-c3cn([C@@H](C)c4ccccc4)c(=O)[nH]c3=O)cc(F)cc12
inhibition (enzyme activity, inhibitor; 0.1 µM): 3.2%

Cn1cncc1[C@](O)(COc1ccc(C#N)cc1-c1ccc(OC(F)(F)F)cc1)c1ccc(C#N)cc1
remaining binding (cell-free assay, competition with immobilised ligand; 1 µM): 84%
